Measured values published in ChEMBL document CHEMBL1133678, “Synthesis of new indeno[1,2-c]isoquinolines: cytotoxic non-camptothecin topoisomerase I inhibitors” (2000).

Legend:
SF-539 = experiment: Antiproliferative activity was determined for 50% growth inhibition against human CNS SF-539 cell line; type: functional
Method in brief: (§1)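 Human cancer cell lines from the roughly 55-line panel. GI50 is the concentration giving 50% growth inhibition. The test range was 10^-4 to 10^-8 M. Values outside the range were set to the minimum (10^-8 M) or the maximum (10^-4 M).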

HCT-116 = experiment: Antiproliferative activity was determined for 50% growth inhibition against human colon HCT116 cell line; type: functional; details: Homo sapiens, HCT-116; method in brief: as §1
[1] = system: Panel (Carcinoma cell lines); experiment: Mean graph midpoint for growth inhibition of all human cancer cell lines; type: functional; design: unit: µM
Method in brief: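 Mean graph midpoint across all cell lines successfully tested in the roughly 55-line human cancer panel. Each line's GI50 is the 50% growth-inhibition concentration, tested over 10^-4 to 10^-8 M. Out-of-range values were set to 10^-8 M or 10^-4 M before averaging.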

SN12C = experiment: Antiproliferative activity was determined for 50% growth inhibition against human renal SN12C cell line; type: functional; details: Homo sapiens, SN12C; method in brief: as §1
DU-145 [2] = experiment: Antiproliferative activity was determined for 50% growth inhibition against human Prostate DU-145 cell line; type: functional; details: Homo sapiens, DU-145; method in brief: as §1
UACC-62 = experiment: Antiproliferative activity was determined for 50% growth inhibition against human melanoma UACC-62 cell line; type: functional; details: Homo sapiens, UACC-62; method in brief: as §1
HOP-62 = experiment: Antiproliferative activity was determined for 50% growth inhibition against human lung HOP-62 cell line; type: functional; details: Homo sapiens, HOP-62; method in brief: as §1
OVCAR-3 = experiment: Antiproliferative activity was determined for 50% growth inhibition against human ovarian OVCAR-3 cell line; type: functional; method in brief: as §1
MDA-MB-435 = experiment: Antiproliferative activity was determined for 50% growth inhibition against human breast MDA-MB-435 cell line; type: functional; details: Homo sapiens, MDA-MB-435; method in brief: as §1
[3] = target: T1, DNA topoisomerase 1 (Homo sapiens) (UniProt P11387); experiment: Inhibitory activity of compound against human recombinant DNA topoisomerase I mediated DNA cleavage; Weak activity
T1 sequence (whole entry): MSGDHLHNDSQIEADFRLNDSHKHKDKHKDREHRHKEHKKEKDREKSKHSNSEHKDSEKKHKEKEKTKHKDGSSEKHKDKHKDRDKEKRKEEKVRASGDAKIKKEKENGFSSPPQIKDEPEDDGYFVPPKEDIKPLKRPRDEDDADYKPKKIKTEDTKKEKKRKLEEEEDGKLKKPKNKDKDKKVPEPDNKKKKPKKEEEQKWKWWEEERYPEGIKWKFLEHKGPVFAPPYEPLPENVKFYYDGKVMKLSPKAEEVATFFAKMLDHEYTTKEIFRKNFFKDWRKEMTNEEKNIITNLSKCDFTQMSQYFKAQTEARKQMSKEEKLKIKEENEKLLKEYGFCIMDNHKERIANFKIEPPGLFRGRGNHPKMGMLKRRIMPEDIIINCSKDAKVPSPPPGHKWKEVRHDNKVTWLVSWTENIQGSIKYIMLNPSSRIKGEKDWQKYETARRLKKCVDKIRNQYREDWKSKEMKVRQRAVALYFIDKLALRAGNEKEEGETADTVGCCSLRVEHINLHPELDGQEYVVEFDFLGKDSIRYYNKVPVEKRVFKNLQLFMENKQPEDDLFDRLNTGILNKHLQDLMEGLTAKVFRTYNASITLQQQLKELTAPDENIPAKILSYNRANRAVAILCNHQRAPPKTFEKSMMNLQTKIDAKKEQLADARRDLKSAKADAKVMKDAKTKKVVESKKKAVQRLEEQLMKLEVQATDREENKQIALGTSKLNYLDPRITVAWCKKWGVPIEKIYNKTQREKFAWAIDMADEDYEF

DU-145 [4] = experiment: Antiproliferative activity was determined for 50% growth inhibition against human Prostate c; type: functional; details: DU-145, Prostate gland; method in brief: as §1

SMILES	GI50 (SF-539; Homo sapiens, SF-539) [µM]	GI50 (HCT-116) [µM]	MGM [1]	GI50 (SN12C) [µM]	GI50 (DU-145 [2]) [µM]	GI50 (UACC-62) [µM]	GI50 (HOP-62) [µM]	GI50 (OVCAR-3; Homo sapiens, OVCAR-3) [µM]	GI50 (MDA-MB-435) [µM]	Activity [3]	GI50 (SF-539) [µM]	GI50 (DU-145 [4]) [µM]	GI50 (OVCAR-3) [µM]
O=C1c2ccccc2-c2c1c1ccccc1c(=O)n2CCCl	2.48	3.86	4.37	4.39	3.5	8.08	3.81	5.87	3.7	Weak activity	–	–	–
COc1cc2c3c(n(CCCNCCO)c(=O)c2cc1OC)-c1cc2c(cc1C3=O)OCO2.Cl	–	0.1	0.11	< 0.01	–	0.03	0.02	–	0.79	–	0.04	< 0.01	0.35
